For experiment [1], the system named is Rattus norvegicus. Description: Antiinflammatory activity by rat adjuvant arthritis assay at 30 mg/kg peroral administration (uninjected paw at day 16). The following applies: route oral.
In experiment [2] the target is T1, Polyunsaturated fatty acid 5-lipoxygenase (Rattus norvegicus) (UniProt P12527).
T1 sequence (whole entry): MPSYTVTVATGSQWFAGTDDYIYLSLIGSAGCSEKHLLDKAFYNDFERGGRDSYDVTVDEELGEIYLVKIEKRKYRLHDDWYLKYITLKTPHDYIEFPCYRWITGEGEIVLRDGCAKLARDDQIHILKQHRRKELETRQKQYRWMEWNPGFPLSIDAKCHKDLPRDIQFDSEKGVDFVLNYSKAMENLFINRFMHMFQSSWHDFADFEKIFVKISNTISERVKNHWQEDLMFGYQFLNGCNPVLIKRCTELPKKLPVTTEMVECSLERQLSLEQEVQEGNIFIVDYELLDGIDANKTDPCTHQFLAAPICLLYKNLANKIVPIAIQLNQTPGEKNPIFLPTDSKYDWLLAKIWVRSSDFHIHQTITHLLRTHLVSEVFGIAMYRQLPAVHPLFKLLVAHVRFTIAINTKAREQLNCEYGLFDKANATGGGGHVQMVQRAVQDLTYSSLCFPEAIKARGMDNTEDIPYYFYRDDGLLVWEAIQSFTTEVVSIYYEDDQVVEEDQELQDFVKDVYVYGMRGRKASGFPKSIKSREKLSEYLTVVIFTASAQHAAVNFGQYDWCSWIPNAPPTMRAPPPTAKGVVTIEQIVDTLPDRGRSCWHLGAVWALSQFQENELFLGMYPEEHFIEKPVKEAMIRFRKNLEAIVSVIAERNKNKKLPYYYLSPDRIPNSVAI
Briefly: Inhibition of 5-lipoxygenase pathway in rat polymorphonuclear assay, by ability to inhibit formation of LTB4 AT 10 uM.

Experiment [3] deals with Rattus norvegicus. Description: Antiinflammatory activity by rat Carrageenan edema assay at 50 mg/kg peroral administration (3h edema). Conditions: route oral. The class given is functional. The gist of the method:
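Groups of six male Sprague-Dawley rats (150-165 g) were dosed po in 0.5% methyl cellulose. One hour later, 0.1 mL of 1% carrageenan was injected subplantar into the right hind paw. Edema was taken as the 3 h paw volume minus the zero-time volume and expressed as percent change versus vehicle; screening dose was 50 mg/kg po.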
In general terms: Carrageenan injected into the paw causes an acute inflammation.

Experiment [4] concerns the target T1, Polyunsaturated fatty acid 5-lipoxygenase (Rattus norvegicus). Briefly: Inhibition of 5-lipoxygenase pathway in rat polymorphonuclear assay (inhibition of 5-HETE formation). The essentials:
(§1)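 Rat polymorphonuclear leucocytes at 10^7 cells/mL in HBSS (Mg2+, Ca2+, 10 mM cysteine) were preincubated with compound, added in DMSO, for 10 min at 37 °C with shaking. Radiolabeled eicosanoids (5-HETE for the 5-LO pathway, TXB2 for the CO pathway) were separated by HPLC and detected with an in-line radioactivity detector. Results are given as percent change at 10 µM or 50 µM.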

Experiment [5] shares this target. Briefly: Inhibition of 5-lipoxygenase pathway was evaluated in rat polymorphonuclear assay by compound (50 uM) ability to inhibit formation of 5-HETE. The gist of the method:
as §1

Experiment [6] shares this target. Description: 5-lipoxygenase Inhibitory activity against rat polymorphonuclear leucocytes using 5-HETE. The gist of the method: as §1

Experimental findings from ChEMBL document CHEMBL1128308, “Synthesis and antiinflammatory activity of certain 5,6,7,8-tetrahydroquinolines and related compounds” (J Med Chem, 1995) are described below.

With `Cc1cc2c(nc1C(O)c1cccs1)CCCCC2` (stereo unspecified), the Change in the experiment with Rattus norvegicus [1] was -6%; in experiment [2] it was 34%; with Rattus norvegicus [3], -9.5%; in experiment [4], 37%.
For the compound `Cc1ccc(C(O)c2ccc3c(n2)CCCCC3)cc1` (stereo unspecified), the Change was -33% in the experiment with Rattus norvegicus [1], -25% in experiment [2], -26% in the experiment with Rattus norvegicus [3] and -28% in experiment [4].
Regarding `Cc1ccc(C(O)Cc2ccc3c(n2)CCCCC3)cc1` (stereo unspecified), the Change in the experiment on Rattus norvegicus [1] was 28%; in experiment [2], -29%; with Rattus norvegicus [3], -41%; in experiment [4] it was -14%.
As for `COc1cc(/C=C2\CCCc3cc4ccccc4nc32)ccc1OC(C)=O`, the Change is 14% with Rattus norvegicus [1], -100% in experiment [5] and -39% in the experiment on Rattus norvegicus [3].
On to `Cc1ccc([C@H](O)[C@@H]2CCCc3cc(C)cnc32)cc1`, for which the Change in the experiment with Rattus norvegicus [1] was 49%; in experiment [2], -48%; with Rattus norvegicus [3], -33%; in experiment [4] it was -49%.
Consider `COc1cccc(C(O)c2nc3c(cc2C)CCCCC3)c1` (stereo unspecified), for which the Change in the experiment with Rattus norvegicus [1] was -14%; in experiment [2] it was -50%; with Rattus norvegicus [3], -28%; in experiment [4] it was -34%.
Take `Cc1cc2c(nc1C(O)c1ccccc1)CCCCC2` (stereo unspecified): the Change in the experiment with Rattus norvegicus [1] was -45%; in experiment [2], -4%; in the experiment with Rattus norvegicus [3], -45%; in experiment [4] it was -29%.
`Cc1cnc2c(c1)CCCC2S(=O)(=O)c1ccccc1` (stereo unspecified): the Change in the experiment on Rattus norvegicus [1] is -2%; in experiment [2], 6%; with Rattus norvegicus [3], -22%; in experiment [4] it was 0%.
`Cc1ccc(C(N)c2nc3c(cc2C)CCCCC3)cc1` (stereo unspecified): the Change in the experiment with Rattus norvegicus [1] is -3%; in experiment [2], -29%; in the experiment on Rattus norvegicus [3] it was -10%; in experiment [4] it was -23%.
Regarding `Cc1cnc2c(c1)CCCC2Sc1ccccc1` (stereo unspecified), the Change in the experiment with Rattus norvegicus [1] is -27%; in experiment [6] it was -50%; in experiment [2], -39%; in the experiment with Rattus norvegicus [3], -21%.
As for `Cc1ccc(C(=O)c2nc3c(cc2C)CCCCC3)cc1`, the Change with Rattus norvegicus [1] is -26%; in experiment [2] it was -52%; in the experiment on Rattus norvegicus [3], -59%; in experiment [4] it was -49%.
`Cc1ccc([C@@H](O)[C@@H]2CCCCc3cccnc32)cc1`: the Change is -42% with Rattus norvegicus [1], -37% in experiment [2], -33% in the experiment with Rattus norvegicus [3] and -37% in experiment [4].
Take `Cc1ccc(S(=O)(=O)NC2CCCc3cc(C)cnc32)cc1` (stereo unspecified): the Change was 77% in the experiment on Rattus norvegicus [1], -16% in experiment [6], 2% in experiment [2] and -33% with Rattus norvegicus [3].
In the case of `C/C(=C1\CCCc2c(C)ccnc21)c1ccc(C)cc1`, the Change in the experiment on Rattus norvegicus [1] is -14%; in experiment [6] it was 7%; in experiment [2], -22%; with Rattus norvegicus [3], -15%.
As to `COc1cc(/C=C2\CCCc3cc(C)cnc32)ccc1O`, the Change in the experiment with Rattus norvegicus [1] is -1%; in the experiment with Rattus norvegicus [3] it was -36%.
On to `Cc1ccc(C(=O)C2CCCc3c(C)ccnc32)cc1C` (stereo unspecified), for which the Change was -28% in the experiment on Rattus norvegicus [1], -50% in experiment [6], -53% in experiment [2] and -25% in the experiment on Rattus norvegicus [3].
As for `C/C(=C1/CCCc2c(C)ccnc21)c1ccc(C)cc1`, the Change with Rattus norvegicus [1] was 0%; in experiment [6], 1%; in experiment [2], -18%; with Rattus norvegicus [3], -15%.
Regarding `Cc1ccc(C(O)c2nc3c(cc2C)CCC3)cc1` (stereo unspecified), the Change in the experiment with Rattus norvegicus [1] is -2%; in experiment [2] it was -43%; in the experiment on Rattus norvegicus [3], -3.5%; in experiment [4] it was -45%.
As to `Cc1cc2c(nc1C(O)c1ccc(C(F)(F)F)cc1)CCCCC2` (stereo unspecified), the Change is -18% with Rattus norvegicus [1], 40% in experiment [2], -24% in the experiment on Rattus norvegicus [3] and 5% in experiment [4].
For the compound `Cc1ccc(/C=C2\c3ncc(C)cc3CCC2(C)C)cc1`, the Change with Rattus norvegicus [1] was 8%; in experiment [6], 97%; in experiment [2] it was 86%; with Rattus norvegicus [3], -48%.
Take `Cc1ccc(C(O)c2nc3c(cc2C)CCCC3)cc1` (stereo unspecified): the Change with Rattus norvegicus [1] is -34%; in experiment [2], -23%; with Rattus norvegicus [3], -12.5%; in experiment [4], -44%.
As for `Cc1ccc(Cc2nc3c(cc2C)CCCCC3)cc1`, the figures for the Change (in experiment [2]; in the experiment on Rattus norvegicus [3]; in experiment [4]) were -57%, -26% and -37%, respectively.
For the compound `Cc1ccc(C(C)(O)c2nc3c(cc2C)CCCCC3)cc1` (stereo unspecified), the Change is -4% in the experiment with Rattus norvegicus [1], -13% in experiment [2], 2.5% in the experiment on Rattus norvegicus [3] and -14% in experiment [4].
On the same counts, the results for `Cc1ccc([C@H](O)[C@@H]2CCCCc3cccnc32)cc1` are -32%, -37%, -26% and -31%.
On the same counts, the results for `Cc1ccc([C@@H](O)[C@H]2c3ncc(C)cc3CCC2(C)C)cc1` are -39%, 8%, -19% and 27%.
For the compound `COC(c1ccc(C)cc1)c1nc2c(cc1C)CCCCC2` (stereo unspecified), the Change in the experiment with Rattus norvegicus [1] was -26%; in experiment [2] it was -12%; in the experiment with Rattus norvegicus [3] it was -9.5%; in experiment [4], -10%.
Take `Cc1ccnc2c1CCC/C2=C\c1ccncc1`: the Change in the experiment with Rattus norvegicus [1] is 3%; in experiment [6] it was 9%; in experiment [2] it was -4%; with Rattus norvegicus [3] it was -15%.
Consider `Cc1cc2c(nc1C(O)c1cccnc1)CCCCC2` (stereo unspecified), for which the Change in the experiment on Rattus norvegicus [1] was 18%; in experiment [2] it was 9%; in the experiment with Rattus norvegicus [3], -14%; in experiment [4] it was -5%.
As for `Cc1cccc(C(=O)C2CCCc3cccnc32)c1` (stereo unspecified), the Change was -16% in the experiment on Rattus norvegicus [1], 23% in experiment [6], -11% in experiment [2] and -6% in the experiment on Rattus norvegicus [3].
On the same counts, the results for `Cc1ccnc2c1CCC/C2=C/c1ccnc2ccccc12` are -38%, -5%, -23% and -36%.
As for `Cc1cnc2c(c1)CCCC2[S+]([O-])c1ccccc1` (stereo unspecified), the Change with Rattus norvegicus [1] is 13%; in experiment [2], 13%; in the experiment on Rattus norvegicus [3] it was -25%; in experiment [4], 50%.
As to `Cc1ccc([C@@H](O)[C@@H]2CCCc3cc(C)cnc32)cc1`, the Change is -3% in the experiment on Rattus norvegicus [1], -11% in experiment [2], -15% in the experiment with Rattus norvegicus [3] and -27% in experiment [4].
With `Cc1ccnc2c1CCC/C2=C/c1ccncc1`, the Change in the experiment on Rattus norvegicus [1] is -49%; in experiment [6], -17%; in experiment [2], -25%; in the experiment on Rattus norvegicus [3], -17%.
With `Cc1cc2c(nc1C(O)c1cccc(Cl)c1)CCCCC2` (stereo unspecified), the Change in the experiment on Rattus norvegicus [1] was 30%; in experiment [2] it was -51%; with Rattus norvegicus [3] it was -28%; in experiment [4], -42%.
As for `Cc1ccc(C(=O)C2CCCc3c(C)ccnc32)cc1` (stereo unspecified), the Change was 19% in the experiment with Rattus norvegicus [1], -41% in experiment [6], -34% in experiment [2] and -12% in the experiment on Rattus norvegicus [3].
